These results are taken from ChEMBL document CHEMBL1139344, “Antagonists of the human A(2A) adenosine receptor. 4. Design, synthesis, and preclinical evaluation of 7-aryltriazolo[4,5-d]pyrimidines” (J Med Chem, 2009).

The target in one data set is T1, Adenosine receptor A3 (Homo sapiens, UniProt P0DMS8).
T1 sequence (P0DMS8 whole entry): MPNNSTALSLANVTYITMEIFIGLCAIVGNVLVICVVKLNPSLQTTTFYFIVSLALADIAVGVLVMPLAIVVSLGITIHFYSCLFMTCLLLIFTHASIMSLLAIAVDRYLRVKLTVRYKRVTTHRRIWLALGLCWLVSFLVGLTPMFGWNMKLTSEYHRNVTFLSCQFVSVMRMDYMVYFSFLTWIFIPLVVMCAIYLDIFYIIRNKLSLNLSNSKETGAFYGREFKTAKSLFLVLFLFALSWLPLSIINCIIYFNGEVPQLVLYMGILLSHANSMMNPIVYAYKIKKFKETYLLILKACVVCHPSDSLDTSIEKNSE
Briefly: Displacement of radioligand from human recombinant adenosine A3 receptor at 21 degC after 60 mins by cell-based microplate scintillation counting.

Data set [1] is described as follows: Aqueous solubility in phosphate buffered saline. The format is physicochemical.
The next data set addresses T2, Adenosine receptor A2b (Homo sapiens, UniProt P29275).
T2 sequence (P29275 whole entry): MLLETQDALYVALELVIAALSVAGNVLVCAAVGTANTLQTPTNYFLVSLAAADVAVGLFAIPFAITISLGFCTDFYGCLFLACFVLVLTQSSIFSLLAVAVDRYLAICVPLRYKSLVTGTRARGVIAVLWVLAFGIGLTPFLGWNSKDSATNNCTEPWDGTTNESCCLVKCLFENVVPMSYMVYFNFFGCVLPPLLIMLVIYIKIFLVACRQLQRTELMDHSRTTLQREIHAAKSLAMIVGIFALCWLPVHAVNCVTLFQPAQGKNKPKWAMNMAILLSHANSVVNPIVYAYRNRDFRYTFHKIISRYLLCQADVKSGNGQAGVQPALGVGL
Description: Displacement of radioligand from human recombinant adenosine A2B receptor at 21 degC after 60 mins by cell-based microplate scintillation counting.

The target of another data set is Adenosine receptor A2a (Homo sapiens, UniProt P29274). Briefly: Displacement of radioligand from human recombinant adenosine A2A receptor at 21 degC after 90 mins by cell-based microplate scintillation counting.
Adenosine receptor A2a, sequence (P29274 whole entry): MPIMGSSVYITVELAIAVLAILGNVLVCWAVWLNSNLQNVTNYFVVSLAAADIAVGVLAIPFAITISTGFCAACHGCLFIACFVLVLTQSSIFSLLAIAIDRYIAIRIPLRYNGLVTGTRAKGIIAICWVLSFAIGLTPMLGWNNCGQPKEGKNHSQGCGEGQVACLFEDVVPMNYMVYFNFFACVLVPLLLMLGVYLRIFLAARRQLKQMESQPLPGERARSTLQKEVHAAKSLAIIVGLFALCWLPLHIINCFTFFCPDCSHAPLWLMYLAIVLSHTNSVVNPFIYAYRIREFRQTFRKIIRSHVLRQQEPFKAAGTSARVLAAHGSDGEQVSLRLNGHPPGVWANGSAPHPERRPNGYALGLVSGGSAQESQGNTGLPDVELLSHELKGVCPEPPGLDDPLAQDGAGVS
The target in the next data set is T3, Adenosine receptor A1 (Homo sapiens, UniProt P30542).
T3 sequence (P30542 whole entry): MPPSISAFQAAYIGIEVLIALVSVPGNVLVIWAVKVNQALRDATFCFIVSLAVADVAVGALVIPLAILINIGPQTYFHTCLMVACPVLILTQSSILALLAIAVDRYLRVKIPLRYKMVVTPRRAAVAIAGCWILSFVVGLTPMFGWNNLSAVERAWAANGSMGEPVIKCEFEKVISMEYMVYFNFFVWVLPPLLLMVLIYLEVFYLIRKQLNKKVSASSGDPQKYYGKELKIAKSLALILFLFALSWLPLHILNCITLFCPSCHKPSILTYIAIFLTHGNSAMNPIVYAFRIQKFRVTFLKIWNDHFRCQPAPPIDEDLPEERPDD
Description: Displacement of radioligand from human recombinant adenosine A1 receptor at 21 degC after 90 mins by cell-based microplate scintillation counting.

A further data set has as its system Liver microsomes. Briefly: Metabolic stability in rat liver microsomes after 30 mins. In kind it is ADME, Microsome. Conditions: 0.5 h. The method, boiled down: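 Turnover by rodent liver microsomes measured as percent turnover after 30 min.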
For orientation: Liver microsomes are vesicles of endoplasmic reticulum, rich in cytochrome P450 enzymes.

Another data set has as its system Rattus norvegicus. Description: Reversal of haloperidol-induced hypolocomotion in Sprague-Dawley rat assessed as time spent for locomotor activity at 30 mg/kg, po administered 120 mins prior and measured for 60 mins. In kind it is functional, organism-based. Set-up: dose 30 mg/kg.
A further data set concerns Mus musculus. Description: Reversal of haloperidol-induced hypolocomotion in TO mouse assessed as time spent for locomotor activity at 30 mg/kg, po administered 15 mins prior and measured for 60 mins. The format is functional, organism-based. Set-up: dose 30 mg/kg.

In brackets after ≈: the same amount, converted by molar mass. Activity calls are given as the source filed them. No cut-off for these calls is given here.

By Ki is commonly meant a dissociation constant, usually derived from enzyme kinetics or from competition with a known ligand. The solubility is the concentration that dissolves in the medium under given conditions. A low value points to a poorly soluble substance. Consider `Nc1nc(-c2ccco2)c2nnn(Cc3ccccc3)c2n1`, for which the Ki worked out at 285 nM at Adenosine receptor A3, 122 nM at Adenosine receptor A2b, 1.9 nM at Adenosine receptor A2a and 83 nM at Adenosine receptor A1. The molecule further had a solubility in data set [1] of 30 µM (≈ 8.77 µg/mL). The Stability result with Liver microsomes is “Stable”. Also, the result in the data set with Rattus norvegicus and with Mus musculus was inactive.
As for `Nc1nc(-c2ccco2)c2nnn(Cc3c(F)cccc3F)c2n1`, the Ki amounted to 203 nM at Adenosine receptor A3, 24 nM on Adenosine receptor A2b, 1.9 nM at Adenosine receptor A2a and 42 nM on Adenosine receptor A1.
As to `Nc1ccc(Cn2nnc3c(-c4ccco4)nc(N)nc32)c(F)c1`, the Ki amounted to 685 nM on Adenosine receptor A3, 23 nM at Adenosine receptor A2b, 3.5 nM at Adenosine receptor A2a and 190 nM on Adenosine receptor A1.
On to `Nc1nc(-c2ccco2)c2nnn(Cc3cccc(O)c3)c2n1`, for which the Ki on Adenosine receptor A3 was found to be 491 nM; at Adenosine receptor A2b it was 10 nM; at Adenosine receptor A2a, 4 nM; on Adenosine receptor A1 it was 314 nM.
Turning to `COC(=O)c1cccc(Cn2nnc3c(-c4ccco4)nc(N)nc32)c1`, the Ki at Adenosine receptor A3 was found to be 1170 nM; on Adenosine receptor A2b, 907 nM; on Adenosine receptor A2a, 4.1 nM; at Adenosine receptor A1 it was 105 nM. This molecule displayed a solubility in data set [1] of 30 µM (≈ 10.5 µg/mL). Further, in the data set with Liver microsomes, the Stability entry was “Stable”.
Regarding `Nc1nc(-c2ccco2)c2nnn(Cc3ccc4[nH]ncc4c3)c2n1`, the Ki at Adenosine receptor A3 is 2430 nM; on Adenosine receptor A2b it was 206 nM; at Adenosine receptor A2a it was 8.6 nM; on Adenosine receptor A1, 190 nM.
For `Cc1csc(-c2nc(N)nc3c2nnn3Cc2ccccc2F)n1`, the Ki on Adenosine receptor A3 worked out at 1260 nM; at Adenosine receptor A2b, 53 nM; on Adenosine receptor A2a, 2.2 nM; on Adenosine receptor A1, 203 nM.
With `Nc1nc(-c2ccco2)c2nnn(Cc3cc(F)ccc3F)c2n1`, the Ki on Adenosine receptor A3 is 450 nM; on Adenosine receptor A2b it was 128 nM; at Adenosine receptor A2a, 2.2 nM; at Adenosine receptor A1, 98 nM.
In the same order, the values of `Nc1nc(-c2ccco2)c2nnn(Cc3cnccn3)c2n1` are 2220 nM, 1140 nM, 122 nM and 1170 nM.
The like results for `Nc1nc(-c2ccco2)c2nnn(Cc3ccc4[nH]ccc4c3)c2n1` were, in that order, 606 nM, 59 nM, 1.1 nM and 27 nM.
`Nc1nc(-c2ccco2)c2nn[nH]c2n1`: in data set [1], the concentration in solution (solubility) came to 30 µM (≈ 6.07 µg/mL). Besides, the Ki on Adenosine receptor A2a was found to be 194 nM; at Adenosine receptor A1, 3620 nM. Moreover, the Stability result in the data set with Liver microsomes is listed as “Stable”. For the same molecule, the result with Rattus norvegicus and in the data set on Mus musculus was inactive.
On to `Nc1nc(-c2ccco2)c2nnn(Cc3cccc(F)c3F)c2n1`, for which the Ki at Adenosine receptor A3 is 619 nM; on Adenosine receptor A2b, 79 nM; on Adenosine receptor A2a, 2.3 nM; at Adenosine receptor A1 it was 110 nM.
Regarding `Nc1nc(-c2nccs2)c2nnn(Cc3ccccc3F)c2n1`, the Ki at Adenosine receptor A3 was 2200 nM; on Adenosine receptor A2b, 271 nM; at Adenosine receptor A2a it was 8.5 nM; on Adenosine receptor A1 it was 553 nM. Moreover, the solubility in data set [1] was 30 µM (≈ 9.82 µg/mL). Moreover, the outcome in the data set on Rattus norvegicus and in the data set on Mus musculus was inactive.
With `Nc1nc(-c2ccco2)c2nnn(Cc3ccc(N)c(O)c3)c2n1`, the inhibition constant Ki at Adenosine receptor A3 worked out at 1360 nM; at Adenosine receptor A2b, 84 nM; on Adenosine receptor A2a, 1.6 nM; at Adenosine receptor A1, 249 nM.
In the same order, the values of `Cc1cccc(Cn2nnc3c(-c4ccco4)nc(N)nc32)c1` are 360 nM, 254 nM, 3 nM and 45 nM.
As for `COc1cccc(Cn2nnc3c(-c4ccco4)nc(N)nc32)c1`, the Ki on Adenosine receptor A3 was 563 nM; on Adenosine receptor A2b it was 643 nM; at Adenosine receptor A2a, 1.8 nM; on Adenosine receptor A1, 77 nM.
Take `NCc1ccc(Cn2nnc3c(-c4ccco4)nc(N)nc32)cc1`: the Ki on Adenosine receptor A3 is above 10000 nM; on Adenosine receptor A2b, 916 nM; at Adenosine receptor A2a, 241 nM; on Adenosine receptor A1, 4910 nM.
In the case of `Nc1nc(-c2ccco2)c2nnn(CC3CCCCC3)c2n1`, the Ki at Adenosine receptor A3 is 1140 nM; at Adenosine receptor A2b, 634 nM; on Adenosine receptor A2a, 8.5 nM; on Adenosine receptor A1, 230 nM.
In the same order, the values of `Nc1nc(-c2ccco2)c2nnn(Cc3ccccc3[N+](=O)[O-])c2n1` are 168 nM, 383 nM, 6.6 nM and 400 nM.
Consider `Cc1cnc(-c2nc(N)nc3c2nnn3Cc2ccccc2F)s1`, for which the Ki on Adenosine receptor A3 was determined as 338 nM; at Adenosine receptor A2b it was 199 nM; at Adenosine receptor A2a it was 8.5 nM; at Adenosine receptor A1 it was 86 nM.
Regarding `COc1ccccc1Cn1nnc2c(-c3ccco3)nc(N)nc21`, the Ki on Adenosine receptor A3 stood at 340 nM; on Adenosine receptor A2b it was 741 nM; on Adenosine receptor A2a, 5.4 nM; on Adenosine receptor A1 it was 319 nM.
For the molecule `Nc1nc(-c2ncco2)c2nnn(Cc3ccccc3F)c2n1`, the Ki stood at 2110 nM at Adenosine receptor A3, 836 nM at Adenosine receptor A2b, 41 nM at Adenosine receptor A2a and 599 nM on Adenosine receptor A1.
In the same order, the values of `Nc1nc(-c2ccco2)c2nnn(Cc3cccc(C(=O)O)c3)c2n1` are 3810 nM, 2110 nM, 832 nM and 4140 nM.
The like results for `Nc1nc(-c2ccco2)c2nnn(Cc3cccc(C(F)(F)F)c3)c2n1` were, in that order, 736 nM, 259 nM, 2.2 nM and 100 nM.
Turning to `Nc1nc(-c2cccs2)c2nnn(Cc3ccccc3F)c2n1`, the Ki at Adenosine receptor A3 was 871 nM; on Adenosine receptor A2b, 248 nM; at Adenosine receptor A2a, 8.2 nM; at Adenosine receptor A1, 154 nM.
`Nc1nc(-c2ccco2)c2nnn(Cc3ccc4[nH]nnc4c3)c2n1`: the Ki on Adenosine receptor A3 was determined as 3010 nM; at Adenosine receptor A2b, 134 nM; at Adenosine receptor A2a, 11.9 nM; on Adenosine receptor A1, 291 nM.
In the same order, the values of `CC(=O)Nc1ccc(Cn2nnc3c(-c4ccco4)nc(N)nc32)cc1` are 2380 nM, 443 nM, 116 nM and 2530 nM.
In the same order, the values of `Nc1nc(-c2cncs2)c2nnn(Cc3ccccc3F)c2n1` are 1780 nM, 423 nM, 31 nM and 894 nM.
In the same order, the values of `Nc1nc(-c2ccco2)c2nnn(Cc3ccco3)c2n1` are 240 nM, 192 nM, 8.8 nM and 77 nM.
`Nc1nc(-c2ccco2)c2nnn(Cc3cccc(Cl)c3)c2n1`: the Ki came out at 269 nM at Adenosine receptor A3, 160 nM on Adenosine receptor A2b, 2.3 nM at Adenosine receptor A2a and 76 nM on Adenosine receptor A1.
For the molecule `N#Cc1cccc(Cn2nnc3c(-c4ccco4)nc(N)nc32)c1`, the Ki at Adenosine receptor A3 was found to be 693 nM; at Adenosine receptor A2b, 630 nM; on Adenosine receptor A2a it was 3.9 nM; on Adenosine receptor A1 it was 132 nM.
The like results for `Nc1nc(-c2ccco2)c2nnn(Cc3ccc(N)c(F)c3)c2n1` were, in that order, 1070 nM, 43 nM, 0.7 nM and 120 nM.
